Assay outcomes: PubChem, several laboratories
This is a sample that favours compounds with a hit; in the whole collection about 3.4% have one here.
MC4R barr agon: MC4R agonists recruiting beta-arrestin, primary screen, cell-based, luminescence, agonist arm of biased-ligand search | Melanocortin receptor 4 (Homo sapiens), P32245 | U2OS MC4R beta-arrestin complementation; percent of melanotan II response, DMSO zero | activation, % at 8.9 µM | hit rate 0.98% among 360,000 | AID 540308, 2011;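 active = activation above a per-plate cutoff, the mean activation of sample wells on that plate plus 3 SD, cut at about 8% in these data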
TMEM16A act: TMEM16A chloride channel activators or potentiators, primary screen, cell-based, HTS. B-score at 10 µM. HEK293 TMEM16A/YFP-H148Q/I152L, iodide quench fluorescence; stronger effect = lower value. Anoctamin-1 (Mus musculus), Q8BHY3. AID 623877, 2012. hit rate 0.3% among 340,000;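 active = fluorescence-ratio B-score plate-corrected deviation score at least 3 library SD below zero, with starting fluorescence score within 5 deviations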;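 also: channel opened by trigger with iodide after compound preincubation; score built on the fluorescence ratio of max minus min over baseline; more negative score means more quench and so TMEM16A activation or potentiation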
HTR2A ag: mouse Htr2a agonists via beta-arrestin recruitment, primary screen, cell-based, luminescence; CHO-K1 mHTR2A beta-arrestin complementation; percent of 30 µM serotonin response; activation, % at 7.6 µM; hit rate 0.66% among 360,000; AID 624169, 2012;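 active = activation above a run cutoff, the mean activation of all tested compounds plus 3 SD, cut at about 14% in these data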
ANO1 block: TMEM16A chloride channel inhibitors, primary screen, cell-based, HTS; Anoctamin-1 (Mus musculus), Q8BHY3; HEK293 TMEM16A/YFP iodide influx fluorescence, ionomycin; normalized B-score (activity score, 25-100; higher = stronger inhibition) at 10 µM; hit rate 1.2% among 310,000; AID 588511, 2011;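 active = ratio plate-corrected score three or more library SD toward inhibition, starting fluorescence score within five deviations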;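 also: score derived from kinetic fluorescence span divided by baseline fluorescence per well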
MC4R antagonist: MC4R antagonists of cAMP signaling, primary screen, cell-based, TR-FRET, antagonist arm of biased-ligand search. hit rate 0.48% among 360,000. Melanocortin receptor 4 (Homo sapiens), P32245. MC4R-expressing cells, MTII-stimulated cAMP, LANCE TR-FRET. AID 540295, 2011. inhibition, % at 6.5 µM;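 active = inhibition above its plate's cutoff, the mean of tested wells on that plate plus 3 SD, cut at about 29% in these data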
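Assay system: U2OS-MC4R stable cell line; Also added: Melanotan II; Technique: Eu-cAMP/anti-cAMP TR-FRET, emission 671 nm; Times: 30-min compound, 1-h challenge, 1-h detection, room temperature.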
beta cell repl: inducers of MIN6 beta-cell proliferation, primary screen, ATP luminescence, uHTS. hit rate 0.29% among 330,000. MIN6 cells proliferation, ATPlite luminescence, 48 h; cells starved in 0.2% serum; 100% = growth in 10% serum. AID 2380, 2010. proliferation, % at 10 µM;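 active = compounds whose signal lies at least 3.5 SD above the mean of all wells on their plate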
Numbers stand for hits; . = inactive; / = no result given.

SMILES	MC4R barr agon	TMEM16A act	HTR2A ag	ANO1 block	MC4R antagonist	beta cell repl
NC(=O)COc1ccc2cc(-c3ccccc3)c(=O)oc2c1	.	.	.	.	.	.
CC(NS(=O)(=O)c1ccc2c(c1)oc(=O)n2C)c1ccccc1 (stereo unspecified)	.	.	.	.	.	.
O=C(COc1cccc2ccccc12)Nc1cc(Cl)ccc1C(=O)O	.	.	.	100	.	.
CC(C)(C)N(Cc1ccccc1)C(=O)COC(=O)C1CCN(c2ccc(C(F)(F)F)cn2)CC1	.	-44	.	/	.	.
O=C(CCl)Nc1cccc(Oc2ccccc2)c1	8.9	.	.	.	.	.
Cc1ccc2c(c1)c1c(n2CC(O)Cn2c(C)nc3ccccc32)/C(=N\O)CCC1 (stereo unspecified)	.	-12	.	100	.	.
O=C(NCc1ccc2c(c1)OCO2)OCc1ccccc1	/	/	.	/	/	/
O=C(NNC1=C(C(=O)C(F)(F)F)CCC1)c1cccc(Cl)c1	.	.	.	100	.	.
COc1ccc(-c2cc(=O)oc3cc(OC(C)C(=O)NCCCn4ccnc4)ccc23)cc1 (stereo unspecified)	.	.	.	.	.	.
CC(C)c1ccc(C2/C(=C(/O)c3ccc(F)cc3)C(=O)C(=O)N2CCCN2CCOCC2)cc1 (stereo unspecified)	.	.	.	.	.	.
O=C(Nc1cccc([N+](=O)[O-])c1)C1COc2ccccc2O1 (stereo unspecified)	.	.	.	.	.	.
CCSc1nc2c(c(=O)[nH]c(=O)n2C)n1CC(O)COc1ccccc1C (stereo unspecified)	.	-4.6	.	.	.	.
COc1ccc(NC(=O)C2Cc3c(-c4ccc5c(c4)OCO5)ccnc3O2)cc1 (stereo unspecified)	.	/	.	/	.	/
CC(C)(C)C(=O)NC(=S)NNC(=O)c1ccc(-c2ccccc2)cc1	.	-10	.	100	.	.
CCCN(CCC)C(=O)Cn1c(=O)c2ccccc2n2c(=S)sc(-c3ccccc3C)c12	.	-7.6	.	.	.	.
Cc1cccc(C(=O)NCC(=O)OCC(=O)NCCNC(=O)COC(=O)CNC(=O)c2cccc(C)c2)c1	.	.	.	.	.	.
COc1cccc(NC(=S)NN=C2CCCCCC2)c1	.	.	.	/	.	.
C/C(N)=C(/C#N)C(=O)COC(=O)CC1CCCC1	.	.	.	.	.	.
Cc1cccc(-c2cnc3cccnn23)c1	.	/	.	/	.	/
Cn1ccc2cc(-c3csc(N4CCC(C(N)=O)CC4)n3)ccc21	.	.	.	/	.	.
Cc1nn(CCc2nn[nH]n2)c2nc(-c3ccc(Br)cc3)cc(C(F)(F)F)c12	.	.	.	100	.	.
CCCSc1nc2c(cnn2-c2ccccc2)c(=O)[nH]1	.	.	.	.	.	.
CC(C)(C)C(=O)NC(=S)NNC(=O)c1ccc(Cl)cc1Cl	.	.	.	100	.	.
C=C1CCN(c2ccc(C(=O)NCCC)cc2[N+](=O)[O-])CC1	.	-6.4	.	.	.	.
Cc1cc(C)n(-c2nnc3c4ccccc4n(C)c3n2)n1	.	.	.	.	.	.
Cc1ccc(C)c(CC(=O)N2CCCC(c3cc(C(=O)NCc4cccnc4)no3)C2)c1 (stereo unspecified)	.	/	.	/	.	/
O=S(=O)(Nc1ccc(Nc2ccccc2)cc1)c1ccc(F)cc1	.	.	.	.	.	.
O=C(NCCCSc1ccccc1)c1cc(Cl)ccc1O	.	.	.	100	.	.
